In ChEMBL document CHEMBL1131301, “Tyrosine kinase inhibitors. 14. Structure-activity relationships for methylamino-substituted derivatives of 4-[(3-bromophenyl)amino]-6-(methylamino)-pyrido[3,4-d]pyrimidine (PD 158780), a potent and specific inhibitor of the tyrosine kinase activity of receptors for the EGF family of growth factors” (J Med Chem, 1998):
In brackets after ≈: the same amount, converted by molar mass.

Tests used:
[1] = target: Fibroblast growth factor receptor (Homo sapiens, UniProt P22607+P11362+P22455+P21802); test: Inhibition of fibroblast growth factor receptor(FGFR); assay type: protein assay
[2] = target: T1, Epidermal growth factor receptor (Homo sapiens, UniProt P00533); test: (§1) Inhibition of tyrosine/glutamic acid copolymer phosphorylation by epidermal growth factor receptor prepared of human A431
[3] = target: T1, Epidermal growth factor receptor; test: as §1; remark: listed apart in the source
[4] = target: T1, Epidermal growth factor receptor; test: Inhibition of autophosphorylation of epidermal growth factor receptor in A431 cells in culture
[5] = target: Receptor tyrosine-protein kinase erbB-2 (Homo sapiens, UniProt P04626); test: Inhibition of heregulin-dependent autophosphorylation of ErbB2 receptor in MDA-MB-453 cells; assay type: functional, cell-based
Mus musculus [6] = test: Net reduction in EGFR tumor burden between the first and last treatments in mice at 200 mg/kg peroral dose, days 1-15 administration; assay type: functional; details: route oral
How it was run: (§2)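 NCr nu/nu nude mice (18-22 g) were randomized and implanted sc with A431 epidermoid, human-EGFR-transfected NIH 3T3 fibroblast, or MCF-7 breast tumor fragments in the right axilla on day 0. Dosing was ip or oral, by average cage weight, with 6 mice per dose group. Log net cell kill is the net reduction in tumor burden between the first and last treatments.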

A-431 [7] = test: Difference in days for treated (T) and control (C) A431 tumor fragments to reach 750 mg in mice at 25 mg/kg intraperitoneal dose, administration days 7-21
Mus musculus [8] = test: Difference in days for treated (T) and control (C) EGFR tumor fragments to reach 750 mg in mice at 200 mg/kg peroral dose, administration days 1-15; assay type: functional; details: route oral
Mus musculus [9] = test: Weight change of EGFR tumor bearing mice at 200 mg/kg peroral dose, days 1-15 administration; assay type: functional, organism-based; design: dose 200 mg/kg
A-431 [10] = test: Ratio of treated and control A431 median tumor mass*100% in mice at 25 mg/kg peroral dose, days 7-21 administration; assay type: functional; details: route intraperitoneal, in the assay text read “intraperitoneal” for “peroral”
How it was run: (§3)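 Nude mice (NCr nu/nu, 18-22 g) were randomized and implanted sc with tumor fragments in the right axilla on day 0. Tumor lines were A431 epidermoid, NIH 3T3 fibroblasts transfected with human EGFR, and MCF-7 breast. Dosing was ip or oral, by average cage weight, with 6 mice/dose group. Vehicle was 6% dimethylacetamide/94% 50 mM sodium lactate pH 4.0 (suspension), or isethionate salt in water.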

[11] = target: T1, Epidermal growth factor receptor; test: Inhibition of EGF-dependent autophosphorylation of EGF-R in A431 cells
[12] = Aqueous solubility ([…] degree C); assay type: physicochemical
A-431 [13] = test: Net reduction in A431 tumor burden between the first and last treatments in mice at 25 mg/kg ip dose, days 7-21 administration; assay type: functional; details: route intraperitoneal; how it was run: as §2
Mus musculus [14] = test: Net reduction in EGFR tumor burden between the first and last treatments in mice at 25 mg/kg ip dose, days 1-15 administration; assay type: functional; details: route intraperitoneal; how it was run: as §2
Mus musculus [15] = test: Difference in days for treated (T) and control (C) EGFR tumor fragments to reach 750 mg in mice at 25 mg/kg ip dose, administration days 1-15; assay type: functional; details: route intraperitoneal
Mus musculus [16] = test: Weight change of EGFR tumor bearing mice at 25 mg/kg ip dose, days 1-15 administration; details: route intraperitoneal
[17] = target: Proto-oncogene tyrosine-protein kinase Src (Homo sapiens, UniProt P12931); test: Inhibition of c-Src tyrosine kinase
[18] = Inhibition of Platelet-derived growth factor receptor (PDGFR)
Mus musculus [19] = test: Ratio of treated and control EGFR median tumor mass*100% in mice at 200 mg/kg peroral dose, days 1-15 administration; assay type: functional; details: route oral; how it was run: as §3
Mus musculus [20] = test: Ratio of treated and control EGFR median tumor mass*100% in mice at 25 mg/kg ip dose, days 1-15 administration; assay type: functional; details: route intraperitoneal; how it was run: as §3
A-431 [21] = test: Weight change in A431 tumor bearing mice at 25 mg/kg ip dose, days 7-21 administration; assay type: functional; details: route intraperitoneal
Insulin receptor = Insulin receptor (Homo sapiens, UniProt P06213); test: Inhibition of insulin receptor(IR)
Mus musculus [22] = test: Difference in days for treated (T) and control (C) EGFR tumor fragments to reach 750 mg in mice at 400 mg/kg peroral dose, administration days 1-15; assay type: functional; details: route oral
Mus musculus [23] = test: Net reduction in EGFR tumor burden between the first and last treatments in mice at 400 mg/kg peroral dose, days 1-15 administration; assay type: functional; details: route oral; how it was run: as §2
Mus musculus [24] = test: Weight change of EGFR tumor bearing mice at 25 mg/kg ip dose, days 1-15 administration; assay type: functional; details: route intraperitoneal
SK-OV-3 [25] = test: Difference in days for treated (T) and control (C) SKOV-3 tumor fragments to reach 750 mg in mice at 25 mg/kg ip dose, administration days 10-14,17-21,24-28; assay type: functional; details: route intraperitoneal
MCF7 [26] = test: Ratio of treated and control MCF-7 median tumor mass*100% in mice at 25 mg/kg ip dose, days 1-15 administration; assay type: functional; details: route intraperitoneal; how it was run: as §3
A-431 [27] = test: Net reduction in A431 tumor burden between the first and last treatments in mice at 25 mg/kg ip dose, administration days 13-26; assay type: functional; details: route intraperitoneal; how it was run: as §2
Mus musculus [28] = test: Weight change of EGFR tumor bearing mice at 400 mg/kg peroral dose, days 1-15 administration; assay type: functional; details: route oral
A-431 [29] = test: Difference in days for treated (T) and control (C) A431 tumor fragments to reach 750 mg in mice at 25 mg/kg peroral dose, administration days 7-21; assay type: functional; details: route oral
SK-OV-3 [30] = test: Ratio of treated and control SKOV-3 median tumor mass*100% in mice at 25 mg/kg ip dose, days 10-14,17-21,24-28 administration; assay type: functional; details: route intraperitoneal
MCF7 [31] = test: Weight change in MCF-7 tumor bearing mice at 25 mg/kg ip dose, days 1-15 administration; assay type: functional
A-431 [32] = test: Weight change in A431 tumor bearing mice at 12 mg/kg ip dose, days 7-21 administration; assay type: functional; details: route intraperitoneal
A-431 [33] = test: Difference in days for treated (T) and control (C) A431 tumor fragments to reach 750 mg in mice at 12 mg/kg peroral dose, administration days 7-21; assay type: functional; details: route intraperitoneal, in the assay text read “intraperitoneal” for “peroral”; how it was run: as §3
A-431 [34] = test: Ratio of treated and control A431 median tumor mass*100% in mice at 12 mg/kg peroral dose, days 7-21 administration; assay type: functional; details: route intraperitoneal, in the assay text read “intraperitoneal” for “peroral”; how it was run: as §3
A-431 [35] = test: WWeight change in A431 tumor bearing mice at 25 mg/kg ip dose, days 13-26 administration; assay type: functional; details: route intraperitoneal
SK-OV-3 [36] = test: Weight change in SKOV-3 tumor bearing mice at 25 mg/kg ip dose, days 10-14,17-21,24-28 administration; assay type: functional; details: route intraperitoneal
MCF7 [37] = test: Difference in days for treated (T) and control (C) MCF-7 tumor fragments to reach 750 mg in mice at 25 mg/kg ip dose, administration days 1-15; assay type: functional; details: route intraperitoneal
A-431 [38] = test: Ratio of treated and control A431 median tumor mass*100% in mice at 25 mg/kg peroral dose, days 13-26 administration; assay type: functional, Mus musculus; details: route intraperitoneal, in the assay text read “intraperitoneal” for “peroral”; how it was run: as §3
MCF7 [39] = test: Net reduction in MCF-7 tumor burden between the first and last treatments in mice at 25 mg/kg ip dose, days 1-15 administration; assay type: functional; details: route intraperitoneal; how it was run: as §2
[40] = target: T1, Epidermal growth factor receptor; test: Inhibit of phosphorylation of a tyrosine/glutamic acid copolymer by epidermal growth factor receptor prepared from human A431 carcinoma cell vesicles by immunoaffinity chromatography.
Mus musculus [41] = test: Ratio of treated and control EGFR median tumor mass*100% in mice at 400 mg/kg peroral dose, days 1-15 administration; assay type: functional; details: route oral; how it was run: as §3
A-431 [42] = test: Net reduction in A431 tumor burden between the first and last treatments in mice at 12 mg/kg ip dose, days 7-21 administration; assay type: functional; details: route intraperitoneal; how it was run: as §2

T1 sequence (P00533 whole entry): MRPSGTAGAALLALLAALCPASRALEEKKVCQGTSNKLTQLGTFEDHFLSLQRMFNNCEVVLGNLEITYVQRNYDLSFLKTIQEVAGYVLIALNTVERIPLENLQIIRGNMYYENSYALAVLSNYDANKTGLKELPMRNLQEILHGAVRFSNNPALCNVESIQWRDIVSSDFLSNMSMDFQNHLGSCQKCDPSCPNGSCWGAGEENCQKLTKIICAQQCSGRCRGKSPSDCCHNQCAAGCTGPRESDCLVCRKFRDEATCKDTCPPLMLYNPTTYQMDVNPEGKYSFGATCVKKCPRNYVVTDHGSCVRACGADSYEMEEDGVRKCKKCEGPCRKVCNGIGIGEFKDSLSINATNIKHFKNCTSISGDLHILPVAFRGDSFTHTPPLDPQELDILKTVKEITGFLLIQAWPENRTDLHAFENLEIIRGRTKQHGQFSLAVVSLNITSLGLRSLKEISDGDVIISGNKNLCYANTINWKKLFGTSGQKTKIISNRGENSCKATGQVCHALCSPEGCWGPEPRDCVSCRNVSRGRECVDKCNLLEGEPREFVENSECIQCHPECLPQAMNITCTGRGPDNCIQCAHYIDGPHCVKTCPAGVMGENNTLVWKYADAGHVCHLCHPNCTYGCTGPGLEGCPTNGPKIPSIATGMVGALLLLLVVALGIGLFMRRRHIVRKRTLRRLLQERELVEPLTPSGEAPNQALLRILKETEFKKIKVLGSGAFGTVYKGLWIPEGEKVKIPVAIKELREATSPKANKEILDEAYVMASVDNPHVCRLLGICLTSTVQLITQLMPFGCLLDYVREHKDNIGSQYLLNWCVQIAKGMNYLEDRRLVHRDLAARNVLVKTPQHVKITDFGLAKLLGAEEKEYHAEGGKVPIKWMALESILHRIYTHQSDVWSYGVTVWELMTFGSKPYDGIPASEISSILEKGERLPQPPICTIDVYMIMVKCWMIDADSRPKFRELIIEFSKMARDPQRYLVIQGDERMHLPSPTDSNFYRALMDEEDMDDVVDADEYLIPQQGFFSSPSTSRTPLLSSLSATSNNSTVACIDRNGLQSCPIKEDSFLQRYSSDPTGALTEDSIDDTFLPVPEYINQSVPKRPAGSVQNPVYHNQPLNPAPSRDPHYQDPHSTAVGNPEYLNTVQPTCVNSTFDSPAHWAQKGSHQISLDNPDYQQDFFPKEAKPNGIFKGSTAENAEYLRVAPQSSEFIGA
Sequence of Receptor tyrosine-protein kinase erbB-2 (P04626 whole entry): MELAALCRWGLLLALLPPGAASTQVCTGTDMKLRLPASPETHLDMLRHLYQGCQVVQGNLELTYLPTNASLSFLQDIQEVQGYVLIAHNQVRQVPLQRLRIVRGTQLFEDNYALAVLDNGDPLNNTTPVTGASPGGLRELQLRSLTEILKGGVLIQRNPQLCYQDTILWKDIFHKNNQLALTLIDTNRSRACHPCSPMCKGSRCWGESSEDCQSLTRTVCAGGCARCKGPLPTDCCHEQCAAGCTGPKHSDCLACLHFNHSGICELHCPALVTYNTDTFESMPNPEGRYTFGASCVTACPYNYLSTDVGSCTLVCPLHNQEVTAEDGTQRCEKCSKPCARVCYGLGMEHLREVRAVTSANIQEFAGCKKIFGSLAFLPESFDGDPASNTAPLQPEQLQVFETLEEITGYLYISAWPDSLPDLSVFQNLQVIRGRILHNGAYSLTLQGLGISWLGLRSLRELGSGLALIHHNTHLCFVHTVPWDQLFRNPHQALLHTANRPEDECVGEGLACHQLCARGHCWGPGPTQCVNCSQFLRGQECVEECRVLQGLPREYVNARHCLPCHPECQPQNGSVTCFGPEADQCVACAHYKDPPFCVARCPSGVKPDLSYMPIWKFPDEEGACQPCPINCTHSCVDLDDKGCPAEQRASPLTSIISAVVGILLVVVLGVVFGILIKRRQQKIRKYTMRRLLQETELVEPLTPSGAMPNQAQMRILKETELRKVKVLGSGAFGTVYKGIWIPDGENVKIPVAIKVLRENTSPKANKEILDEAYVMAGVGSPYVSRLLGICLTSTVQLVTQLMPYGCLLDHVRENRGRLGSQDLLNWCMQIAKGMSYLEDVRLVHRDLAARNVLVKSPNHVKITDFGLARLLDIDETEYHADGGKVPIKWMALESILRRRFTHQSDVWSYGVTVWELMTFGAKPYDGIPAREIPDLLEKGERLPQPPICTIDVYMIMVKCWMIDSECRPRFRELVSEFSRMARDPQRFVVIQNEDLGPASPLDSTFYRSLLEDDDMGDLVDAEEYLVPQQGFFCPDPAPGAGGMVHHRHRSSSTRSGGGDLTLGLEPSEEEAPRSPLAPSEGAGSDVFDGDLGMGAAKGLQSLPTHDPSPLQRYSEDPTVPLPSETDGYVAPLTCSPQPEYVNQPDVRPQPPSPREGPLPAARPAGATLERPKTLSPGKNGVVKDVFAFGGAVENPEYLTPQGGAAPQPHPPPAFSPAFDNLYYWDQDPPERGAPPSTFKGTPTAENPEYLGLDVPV
Sequence of Insulin receptor (P06213 28-758 limits assumed): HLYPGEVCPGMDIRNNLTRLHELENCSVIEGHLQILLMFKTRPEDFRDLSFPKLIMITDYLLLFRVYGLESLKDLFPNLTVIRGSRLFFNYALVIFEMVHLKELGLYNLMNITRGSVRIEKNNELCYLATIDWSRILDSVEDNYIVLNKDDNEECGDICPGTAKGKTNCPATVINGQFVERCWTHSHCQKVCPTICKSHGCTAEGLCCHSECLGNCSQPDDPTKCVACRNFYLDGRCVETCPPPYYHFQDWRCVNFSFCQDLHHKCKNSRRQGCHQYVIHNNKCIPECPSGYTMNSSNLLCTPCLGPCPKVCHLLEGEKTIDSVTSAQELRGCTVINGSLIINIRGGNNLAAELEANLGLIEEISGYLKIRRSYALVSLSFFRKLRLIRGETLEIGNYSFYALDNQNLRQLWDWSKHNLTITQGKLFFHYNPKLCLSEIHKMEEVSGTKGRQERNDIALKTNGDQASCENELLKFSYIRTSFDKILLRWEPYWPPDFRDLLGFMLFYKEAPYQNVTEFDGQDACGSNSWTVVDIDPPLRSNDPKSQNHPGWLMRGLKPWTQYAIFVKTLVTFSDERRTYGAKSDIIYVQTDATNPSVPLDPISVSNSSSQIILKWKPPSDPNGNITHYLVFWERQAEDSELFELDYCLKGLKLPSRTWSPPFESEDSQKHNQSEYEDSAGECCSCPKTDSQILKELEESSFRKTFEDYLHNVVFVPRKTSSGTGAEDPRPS
Sequence of Insulin receptor (P06213 763-1382 limits assumed): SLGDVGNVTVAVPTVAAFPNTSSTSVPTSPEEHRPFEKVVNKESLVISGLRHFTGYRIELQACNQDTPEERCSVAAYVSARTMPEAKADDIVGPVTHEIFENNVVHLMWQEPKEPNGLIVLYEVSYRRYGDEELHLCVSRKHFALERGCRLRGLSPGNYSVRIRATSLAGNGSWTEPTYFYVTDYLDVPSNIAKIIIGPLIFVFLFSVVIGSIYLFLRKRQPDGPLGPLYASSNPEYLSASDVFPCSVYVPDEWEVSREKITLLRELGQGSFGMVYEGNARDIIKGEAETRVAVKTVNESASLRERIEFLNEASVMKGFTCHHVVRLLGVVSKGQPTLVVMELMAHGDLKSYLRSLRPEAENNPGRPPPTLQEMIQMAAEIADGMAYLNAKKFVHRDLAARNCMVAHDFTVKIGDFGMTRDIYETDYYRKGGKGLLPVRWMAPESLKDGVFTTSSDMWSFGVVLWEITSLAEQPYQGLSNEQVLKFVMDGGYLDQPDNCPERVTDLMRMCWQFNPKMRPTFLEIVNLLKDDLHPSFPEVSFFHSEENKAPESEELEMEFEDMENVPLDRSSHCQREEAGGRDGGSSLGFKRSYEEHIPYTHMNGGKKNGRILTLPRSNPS
Sequence of Proto-oncogene tyrosine-protein kinase Src (P12931 2-536 limits assumed): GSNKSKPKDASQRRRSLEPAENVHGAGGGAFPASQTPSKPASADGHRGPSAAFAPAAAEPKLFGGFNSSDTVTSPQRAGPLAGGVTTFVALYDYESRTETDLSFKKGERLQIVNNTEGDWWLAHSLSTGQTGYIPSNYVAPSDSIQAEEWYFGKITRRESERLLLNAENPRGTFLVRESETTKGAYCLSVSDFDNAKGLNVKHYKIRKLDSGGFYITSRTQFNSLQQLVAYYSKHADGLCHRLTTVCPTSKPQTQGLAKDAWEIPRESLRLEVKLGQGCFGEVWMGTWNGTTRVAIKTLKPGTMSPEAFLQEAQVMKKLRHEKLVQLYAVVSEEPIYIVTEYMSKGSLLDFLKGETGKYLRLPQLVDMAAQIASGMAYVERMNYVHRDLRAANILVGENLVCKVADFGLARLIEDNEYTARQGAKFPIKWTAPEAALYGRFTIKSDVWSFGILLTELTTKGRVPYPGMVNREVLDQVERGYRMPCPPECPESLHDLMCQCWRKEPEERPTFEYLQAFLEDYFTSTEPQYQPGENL

Question: Which IC50 [1] does the source give for CN(C)CCNc1cc2c(Nc3cccc(Br)c3)ncnc2cn1 here?
Answer: The IC50 was > 50000 nM.

Question: And the IC50 [2]?
Answer: Its IC50 is 1.1 nM.

Question: And the IC50 [3]?
Answer: The IC50 was 1.1 nM.

Question: And the IC50 [4]?
Answer: Its IC50 is 43 nM.

Question: What about the IC50 [5] of the same compound?
Answer: The IC50 was 379 nM.

Question: What about the Net cell kill (Mus musculus [6]) of the same compound?
Answer: Its Net cell kill is -1.3 log10.

Question: What about the T-C (A-431 [7]) of the same compound?
Answer: Its T-C is 4.7 days.

Question: And the T-C (Mus musculus [8])?
Answer: The T-C was 1.1 days.

Question: And the Weight change (Mus musculus [9])?
Answer: Its Weight change is “Weight gain”.

Question: And the T/C (A-431 [10])?
Answer: The T/C was 66%.

Question: And the IC50 [11]?
Answer: The IC50 was 43 nM.

Question: What about the S ([12]; buffer) of the same compound?
Answer: Its S is > 48 mM.

Question: What about the Net cell kill (A-431 [13]) of the same compound?
Answer: Its Net cell kill is -0.5 log10.

Question: What about the Net cell kill (Mus musculus [14]) of the same compound?
Answer: The Net cell kill was -1 log10.

Question: And the T-C (Mus musculus [15])?
Answer: Its T-C is 3.3 days.

Question: And the Weight change (Mus musculus [16])?
Answer: Its Weight change is -1.1 g.

Question: And the IC50 [17]?
Answer: The IC50 was > 50000 nM.

Question: And the IC50 [18]?
Answer: Its IC50 is > 50000 nM.

Question: And the T/C (Mus musculus [19])?
Answer: The T/C was 47%.

Question: What about the T/C (Mus musculus [20]) of the same compound?
Answer: The T/C was 43%.

Question: And the Weight change (A-431 [21])?
Answer: The Weight change was -1.4 g.

Question: What about the IC50 (Insulin receptor) of the same compound?
Answer: Its IC50 is > 50000 nM.

Question: Which results are given for Brc1cccc(Nc2ncnc3cnc(NCCN4CCOCC4)cc23)c1?
Answer: IC50 [1]: > 50000 nM; T-C (Mus musculus [22]): 2.8 days; IC50 [2]: 0.7 nM; Net cell kill (Mus musculus [23]): -1.1 log10; Weight change (Mus musculus [24]): -1.3 g; T-C (SK-OV-3 [25]): 0 days; T/C (MCF7 [26]): 34%; IC50 [4]: 7.9 nM; Net cell kill (A-431 [27]): -0.3 log10; IC50 [5]: 219 nM; Weight change (Mus musculus [28]): -2 g; T-C (A-431 [29]): 2.1 days; T/C (SK-OV-3 [30]): 100%; Weight change (MCF7 [31]): Weight gain; IC50 [11]: 7.9 nM; Weight change (A-431 [32]): -0.2 g; solubility ([12]; water, read-out: S): 10 mM (≈ 4290 µg/mL); Net cell kill (Mus musculus [14]): -1.2 log10; T-C (Mus musculus [15]): 1.2 days; T-C (A-431 [33]): 1.9 days; IC50 [17]: > 50000 nM; IC50 [18]: > 50000 nM; T/C (A-431 [34]): 93%; Weight change (A-431 [35]): -1.1 g; T/C (Mus musculus [20]): 77%; Weight change (SK-OV-3 [36]): -2.1 g; T-C (MCF7 [37]): 11.7 days; T/C (A-431 [38]): 98%; Net cell kill (MCF7 [39]): -0.1 log10; IC50 [40]: 0.65 nM; IC50 (Insulin receptor): > 50000 nM; T/C (Mus musculus [41]): 15%; Net cell kill (A-431 [42]): -0.7 log10
